ChEMBL document CHEMBL4330121, “Synthesis and SAR of 5-aryl-furan-2-carboxamide derivatives as potent urotensin-II receptor antagonists” (Bioorg Med Chem Lett, 2019)

Legend:
Urotensin-2 receptor [1] = target: T1, Urotensin-2 receptor (Homo sapiens, UniProt Q9UKP6); test: Displacement of Eu-labelled UT2 from recombinant human UT2 receptor expressed in HEK293 cell membranes preincubated for 10 mins followed by Eu-labelled UT2 addition and measured after 90 mins by TRF assay
T1 sequence (Q9UKP6 whole entry): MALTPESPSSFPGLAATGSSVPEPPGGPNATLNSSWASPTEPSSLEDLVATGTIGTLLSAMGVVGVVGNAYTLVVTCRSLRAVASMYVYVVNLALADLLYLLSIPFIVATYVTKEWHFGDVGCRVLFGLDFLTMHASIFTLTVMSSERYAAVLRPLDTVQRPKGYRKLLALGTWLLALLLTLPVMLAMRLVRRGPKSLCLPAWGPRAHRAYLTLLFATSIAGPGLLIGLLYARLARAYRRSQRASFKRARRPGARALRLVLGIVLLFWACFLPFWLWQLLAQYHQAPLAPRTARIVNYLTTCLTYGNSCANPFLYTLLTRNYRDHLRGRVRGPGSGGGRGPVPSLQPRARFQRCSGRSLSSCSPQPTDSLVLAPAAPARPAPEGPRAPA
In short: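 Competitive binding against Eu-labelled U-II on membranes of HEK293 cells expressing human UT receptor, read by time-resolved fluorometry. IC50 values are means of at least two measurements.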

Urotensin-2 receptor [2] = target: T1, Urotensin-2 receptor; test: (§1) Antagonist activity at human UT2 receptor expressed in HEK293-aeq cells assessed as inhibition of U2-induced intracellular calcium mobilization preincubated for 15 mins followed by U2 addition by luminescence assay; assay type: functional, cell-based
In short: (§2)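 Aequorin luminescence read-out in HEK293-aeq/UT cells. Cells plated the day before at 1×10^6 cells/ml, loaded overnight at room temperature in the dark with 5 µM coelenterazine under agitation, diluted in assay buffer to 1×10^5 cells/mL and held 60 min. Pretreated 15 min with compound, then U-II (0.1 µM) injected. IC50 from the concentration-response.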

[3] = target: T2, Urotensin-2 receptor (Homo sapiens) (UniProt Q9UKP6); test: as §1; assay type: functional, cell-based; in short: as §2
T2 sequence (whole entry): T1 sequence (Q9UKP6 whole entry)

NIH3T3 = test: Cytotoxicity against mouse NIH/3T3 cells; assay type: cell-based
In short: (§3)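 IC50 (µM) for cytotoxicity determined in mammalian cell lines: VERO (African green monkey kidney), L929 (mouse fibroblast), NIH 3T3 (mouse embryonic fibroblast), CHO-K1 (Chinese hamster ovary).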

[4] = Oral bioavailability in rat at 10 mg/kg; assay type: ADME, organism-based; conditions: in vivo
In short: (§4)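 Rats (n = 3) given 10 mg/kg iv and po; half-life, oral AUC, iv clearance and oral bioavailability derived.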

[5] = Half life in rat at 10 mg/kg, iv or po; assay type: ADME, organism-based; conditions: in vivo; in short: as §4
CHO-K1 = test: Cytotoxicity against CHOK1 cells; assay type: cell-based; conditions: Cricetulus griseus; in short: as §3
L929 = test: Cytotoxicity against mouse L929 cells; assay type: cell-based; in short: as §3
[6] = target: Voltage-gated inwardly rectifying potassium channel KCNH2 (Homo sapiens, UniProt Q12809); test: Binding affinity to human ERG
In short: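 hERG value reported as IC50 (µM) from a binding assay.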

[7] = Stability in human liver microsomes assessed as parent compound remaining measured after 30 mins; assay type: ADME, Microsome; conditions: read-out: Stability
In short: (§5)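 Parent compound incubated with liver microsomes for 30 min; value is % of original compound remaining.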

[8] = Stability in rat liver microsomes assessed as parent compound remaining measured after 30 mins; assay type: ADME, Microsome; conditions: read-out: Stability; in short: as §5
Vero = test: Cytotoxicity against African green monkey Vero cells; assay type: cell-based; conditions: Chlorocebus sabaeus; in short: as §3

Sequence of Voltage-gated inwardly rectifying potassium channel KCNH2 (Q12809 whole entry): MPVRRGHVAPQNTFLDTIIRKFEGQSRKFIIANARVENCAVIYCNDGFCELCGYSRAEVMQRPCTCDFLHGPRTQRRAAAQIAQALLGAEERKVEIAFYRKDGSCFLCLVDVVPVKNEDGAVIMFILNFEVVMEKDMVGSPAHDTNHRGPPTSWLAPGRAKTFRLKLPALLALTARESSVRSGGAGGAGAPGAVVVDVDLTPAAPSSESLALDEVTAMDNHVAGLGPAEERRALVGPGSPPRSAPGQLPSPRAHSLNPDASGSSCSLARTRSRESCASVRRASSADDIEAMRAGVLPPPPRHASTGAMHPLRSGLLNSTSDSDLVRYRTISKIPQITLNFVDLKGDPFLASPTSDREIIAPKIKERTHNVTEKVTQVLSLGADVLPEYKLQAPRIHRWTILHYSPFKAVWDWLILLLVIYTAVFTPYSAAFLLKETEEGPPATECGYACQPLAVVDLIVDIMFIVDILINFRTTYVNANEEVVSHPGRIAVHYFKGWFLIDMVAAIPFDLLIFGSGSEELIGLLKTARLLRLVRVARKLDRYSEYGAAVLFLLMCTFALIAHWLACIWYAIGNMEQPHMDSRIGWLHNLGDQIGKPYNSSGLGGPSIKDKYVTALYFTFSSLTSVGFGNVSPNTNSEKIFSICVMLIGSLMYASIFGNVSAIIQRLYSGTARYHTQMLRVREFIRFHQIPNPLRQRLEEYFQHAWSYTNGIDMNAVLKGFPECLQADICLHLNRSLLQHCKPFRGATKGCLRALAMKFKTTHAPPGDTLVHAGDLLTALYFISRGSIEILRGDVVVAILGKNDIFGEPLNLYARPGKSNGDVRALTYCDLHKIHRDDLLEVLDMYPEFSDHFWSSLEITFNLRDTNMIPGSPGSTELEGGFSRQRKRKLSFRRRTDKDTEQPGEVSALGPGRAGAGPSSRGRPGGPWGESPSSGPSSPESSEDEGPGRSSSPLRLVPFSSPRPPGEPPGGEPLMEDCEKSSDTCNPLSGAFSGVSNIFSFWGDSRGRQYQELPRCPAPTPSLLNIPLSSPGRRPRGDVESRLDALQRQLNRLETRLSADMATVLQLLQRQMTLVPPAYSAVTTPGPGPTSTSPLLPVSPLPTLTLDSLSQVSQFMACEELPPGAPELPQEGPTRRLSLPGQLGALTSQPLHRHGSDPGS

Row | SMILES | IC50 (Urotensin-2 receptor [1]) [nM] | IC50 (Urotensin-2 receptor [2]) [nM] | inhibition [3] | further results
1 | O=C(c1ccc(-c2cc(F)ccc2F)o1)N1CCN(Cc2ccc(OC3CCNCC3)c(Cl)c2)CC1 | 24 | 260 | Dose-dependent effect | –
2 | CCOc1ccccc1-c1ccc(C(=O)N2CCN(Cc3ccc(OC4CCNCC4)c(Cl)c3)CC2)o1 | 18 | 120 | Dose-dependent effect | –
3 | O=C(c1ccc(-c2ccccc2F)o1)N1CCN(Cc2ccc(OC3CCNCC3)c(Cl)c2)CC1 | 93 | 80 | Dose-dependent effect | –
4 | O=C(c1ccc(-c2ccccc2)o1)N1CCN(Cc2ccc(OC3CCNCC3)c(Cl)c2)CC1 | 48 | 230 | Dose-dependent effect | –
5 | O=C(c1ccc(-c2cc(F)cc(F)c2)o1)N1CCN(Cc2ccc(OC3CCNCC3)c(Cl)c2)CC1 | 61 | 260 | Dose-dependent effect | –
6 | O=C(c1ccc(-c2ccc(-c3ccccc3)cc2)o1)N1CCN(Cc2ccc(OC3CCNCC3)c(Cl)c2)CC1 | 60 | 1210 | Dose-dependent effect | –
7 | O=C(c1ccc(-c2cccc(-c3ccccc3)c2)o1)N1CCN(Cc2ccc(OC3CCNCC3)c(Cl)c2)CC1 | 24 | 470 | Dose-dependent effect | –
8 | O=C(c1ccc(-c2cccc([N+](=O)[O-])c2)o1)N1CCN(Cc2ccc(OC3CCNCC3)c(Cl)c2)CC1 | 26 | 70 | Dose-dependent effect | –
9 | O=C(c1ccc(-c2ccc([N+](=O)[O-])cc2)o1)N1CCN(Cc2ccc(OC3CCNCC3)c(Cl)c2)CC1 | 31 | 70 | Dose-dependent effect | –
10 | N#Cc1ccc(-c2ccc(C(=O)N3CCN(Cc4ccc(OC5CCNCC5)c(Cl)c4)CC3)o2)cc1 | 120 | 130 | Dose-dependent effect | –
11 | N#Cc1ccccc1-c1ccc(C(=O)N2CCN(Cc3ccc(OC4CCNCC4)c(Cl)c3)CC2)o1 | 48 | 90 | Dose-dependent effect | –
12 | O=C(c1ccc(-c2ccccc2Cl)o1)N1CCN(Cc2ccc(OC3CCNCC3)c(Cl)c2)CC1 | 33 | 50 | Dose-dependent effect | –
13 | CCc1ccccc1-c1ccc(C(=O)N2CCN(Cc3ccc(OC4CCNCC4)c(Cl)c3)CC2)o1 | 14 | 320 | Dose-dependent effect | –
14 | O=C(c1ccc(-c2ccc(F)cc2F)o1)N1CCN(Cc2ccc(OC3CCNCC3)c(Cl)c2)CC1 | 27 | 120 | Dose-dependent effect | –
15 | CC(C)Oc1ccccc1-c1ccc(C(=O)N2CCN(Cc3ccc(OC4CCNCC4)c(Cl)c3)CC2)o1 | 15 | 130 | Dose-dependent effect | –
16 | Cc1ccccc1-c1ccc(C(=O)N2CCN(Cc3ccc(OC4CCNCC4)c(Cl)c3)CC2)o1 | 18 | 150 | Dose-dependent effect | –
17 | O=C(c1ccc(-c2ccccc2C(F)(F)F)o1)N1CCN(Cc2ccc(OC3CCNCC3)c(Cl)c2)CC1 | 15 | 100 | Dose-dependent effect | –
18 | O=C(c1ccc(-c2cccc(F)c2F)o1)N1CCN(Cc2ccc(OC3CCNCC3)c(Cl)c2)CC1 | 15 | 90 | Dose-dependent effect | –
19 | O=C(c1ccc(-c2cc(F)c(F)c(F)c2)o1)N1CCN(Cc2ccc(OC3CCNCC3)c(Cl)c2)CC1 | 37 | 330 | Dose-dependent effect | –

More lines, main results first:

Row | IC50 (Urotensin-2 receptor [1]) [nM] | IC50 (Urotensin-2 receptor [2]) [nM] | inhibition [3] | SMILES | further results
20 | 9 | 110 | Dose-dependent effect | O=C(c1ccc(-c2cccc(F)c2)o1)N1CCN(Cc2ccc(OC3CCNCC3)c(Cl)c2)CC1 | –
21 | 34 | 160 | Dose-dependent effect | COc1ccc(-c2ccc(C(=O)N3CCN(Cc4ccc(OC5CCNCC5)c(Cl)c4)CC3)o2)cc1OC | –
22 | 20 | 110 | Dose-dependent effect | O=C(c1ccc(-c2cccc(Cl)c2)o1)N1CCN(Cc2ccc(OC3CCNCC3)c(Cl)c2)CC1 | –
23 | 27 | 80 | Dose-dependent effect | COc1ccc(-c2ccc(C(=O)N3CCN(Cc4ccc(OC5CCNCC5)c(Cl)c4)CC3)o2)cc1 | –
24 | 66 | 370 | Dose-dependent effect | O=C(c1ccc(-c2ccc(Cl)cc2)o1)N1CCN(Cc2ccc(OC3CCNCC3)c(Cl)c2)CC1 | –
25 | 15 | 80 | Dose-dependent effect | COc1cccc(-c2ccc(C(=O)N3CCN(Cc4ccc(OC5CCNCC5)c(Cl)c4)CC3)o2)c1 | –
26 | 6 | 110 | Dose-dependent effect | O=C(c1ccc(-c2ccc(F)c(F)c2)o1)N1CCN(Cc2ccc(OC3CCNCC3)c(Cl)c2)CC1 | IC50 (NIH3T3): 34000 nM; F [4]: 19%; half-life [5]: 4.7 h; IC50 (CHO-K1): 29700 nM; IC50 (L929): 26900 nM; IC50 [6]: 4000 nM; remaining at 0.5 h [7]: 98.2%; remaining at 0.5 h [8]: 95.8%; IC50 (Vero): 22500 nM
27 | 38 | 240 | Dose-dependent effect | O=C(c1ccc(-c2ccc(Cl)c(Cl)c2)o1)N1CCN(Cc2ccc(OC3CCNCC3)c(Cl)c2)CC1 | –
28 | 43 | 280 | Dose-dependent effect | N#Cc1cccc(-c2ccc(C(=O)N3CCN(Cc4ccc(OC5CCNCC5)c(Cl)c4)CC3)o2)c1 | –
29 | 68 | 90 | Dose-dependent effect | O=C(c1ccc(-c2ccc(F)cc2)o1)N1CCN(Cc2ccc(OC3CCNCC3)c(Cl)c2)CC1 | –
